The target of experiment [1] is T1, Mast/stem cell growth factor receptor Kit (Homo sapiens, UniProt P10721). The experiment in a line: Inhibition of wild type His-tagged c-KIT (544 to 976 amino acids) (unknown origin) expressed in insect cells using poly[Glu:Tyr] (4:1) as substrate preincubated for 20 mins followed by [33P-gamma]ATP addition and subsequent inhibition for 2 hrs by radiometric assay. In a few lines:
(§1)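 Compounds were serially diluted in DMSO and preincubated with enzyme for 20 min at RT. Final ATP was 1 μM. Reaction ran 2 h at RT, read by filter binding. Percent activity was taken relative to DMSO, and IC50 came from curve fitting.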

The target of experiment [2] is Mast/stem cell growth factor receptor Kit (Homo sapiens, UniProt P10721, D816V). In words: Inhibition of N-terminal GST-His-tagged c-KIT (544 to 976 amino acids) D816V mutant (unknown origin) expressed in Sf9 insect cells using poly[Glu:Tyr] (4:1) as substrate preincubated for 20 mins followed by [33P-gamma]ATP addition and subsequent inhibition for 2 hrs by radiometric assay. In a few lines: as §1

Experiment [3] relates to Mast/stem cell growth factor receptor Kit (Homo sapiens), P10721 [D816V]. In words: Inhibition of c-KIT D816V mutant (unknown origin) expressed in HEK293 cells assessed as remaining activity at 100 uM incubated for 1 hr with shaking by qPCR method relative to control. Type of experiment: cell-based. Summed up:
(§2)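 Competition binding assay run at a single 100 μM concentration, added from 40× DMSO stocks. Tagged kinase was combined with immobilized biotinylated ligand on streptavidin magnetic beads in SeaBlock/0.17× PBS/0.05% Tween 20/6 mM DTT for 1 h at RT with shaking. Beads were washed, then eluted with 0.5 μM free ligand for 30 min. Eluted kinase was quantified by qPCR as percent of control.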
On the technique in general: Real-time PCR tracks product formation cycle by cycle.

Experiment [4] has as its target T1, Mast/stem cell growth factor receptor Kit. In words: Inhibition of wild type c-KIT (unknown origin) expressed in T7-phage infected Escherichia coli BL21 assessed as remaining activity at 100 uM incubated for 1 hr with shaking by qPCR method relative to control. Summed up:
as §2

The species entered for experiment [5] is Homo sapiens. The experiment in a line: Selectivity ratio of IC50 for wild type His-tagged c-KIT (544 to 976 amino acids) (unknown origin) to IC50 for N-terminal GST-His-tagged c-KIT (544 to 976 amino acids) D816V mutant (unknown origin).

These results are taken from ChEMBL document CHEMBL3804766, “Discovery of Dual Inhibitors for Wild Type and D816V Mutant of c-KIT Kinase through Virtual and Biochemical Screening of Natural Products” (J Nat Prod, 2016).

Sequence of Mast/stem cell growth factor receptor Kit (Homo sapiens), P10721 [D816V] (P10721 whole entry D816V): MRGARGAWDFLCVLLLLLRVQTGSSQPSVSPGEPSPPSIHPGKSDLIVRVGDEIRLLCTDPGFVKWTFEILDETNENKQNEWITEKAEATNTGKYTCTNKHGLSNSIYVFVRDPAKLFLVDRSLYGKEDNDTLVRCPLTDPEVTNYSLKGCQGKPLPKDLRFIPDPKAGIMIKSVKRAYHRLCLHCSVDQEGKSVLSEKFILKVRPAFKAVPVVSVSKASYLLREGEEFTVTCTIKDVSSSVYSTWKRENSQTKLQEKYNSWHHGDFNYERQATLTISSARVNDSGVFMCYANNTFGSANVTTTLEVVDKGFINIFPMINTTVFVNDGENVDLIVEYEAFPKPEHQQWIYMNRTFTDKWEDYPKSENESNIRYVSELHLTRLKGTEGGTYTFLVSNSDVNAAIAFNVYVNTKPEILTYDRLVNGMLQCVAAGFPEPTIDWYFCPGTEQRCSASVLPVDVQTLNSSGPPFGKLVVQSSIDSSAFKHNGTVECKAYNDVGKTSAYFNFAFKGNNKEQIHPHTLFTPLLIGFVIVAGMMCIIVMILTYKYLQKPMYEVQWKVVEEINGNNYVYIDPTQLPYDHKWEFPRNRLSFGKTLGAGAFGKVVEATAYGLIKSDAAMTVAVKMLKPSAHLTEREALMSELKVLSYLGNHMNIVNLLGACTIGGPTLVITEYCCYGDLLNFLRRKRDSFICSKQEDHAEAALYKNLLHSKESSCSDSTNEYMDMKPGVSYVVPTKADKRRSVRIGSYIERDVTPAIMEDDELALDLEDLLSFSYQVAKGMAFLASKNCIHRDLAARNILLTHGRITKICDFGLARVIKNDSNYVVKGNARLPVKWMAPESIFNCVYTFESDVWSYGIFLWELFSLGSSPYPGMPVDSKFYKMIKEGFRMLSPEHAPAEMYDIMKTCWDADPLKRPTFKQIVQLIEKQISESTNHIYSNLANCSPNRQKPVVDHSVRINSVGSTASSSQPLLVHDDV
Sequence of Mast/stem cell growth factor receptor Kit (Homo sapiens, UniProt P10721, D816V) (P10721 26-976 D816V limits assumed): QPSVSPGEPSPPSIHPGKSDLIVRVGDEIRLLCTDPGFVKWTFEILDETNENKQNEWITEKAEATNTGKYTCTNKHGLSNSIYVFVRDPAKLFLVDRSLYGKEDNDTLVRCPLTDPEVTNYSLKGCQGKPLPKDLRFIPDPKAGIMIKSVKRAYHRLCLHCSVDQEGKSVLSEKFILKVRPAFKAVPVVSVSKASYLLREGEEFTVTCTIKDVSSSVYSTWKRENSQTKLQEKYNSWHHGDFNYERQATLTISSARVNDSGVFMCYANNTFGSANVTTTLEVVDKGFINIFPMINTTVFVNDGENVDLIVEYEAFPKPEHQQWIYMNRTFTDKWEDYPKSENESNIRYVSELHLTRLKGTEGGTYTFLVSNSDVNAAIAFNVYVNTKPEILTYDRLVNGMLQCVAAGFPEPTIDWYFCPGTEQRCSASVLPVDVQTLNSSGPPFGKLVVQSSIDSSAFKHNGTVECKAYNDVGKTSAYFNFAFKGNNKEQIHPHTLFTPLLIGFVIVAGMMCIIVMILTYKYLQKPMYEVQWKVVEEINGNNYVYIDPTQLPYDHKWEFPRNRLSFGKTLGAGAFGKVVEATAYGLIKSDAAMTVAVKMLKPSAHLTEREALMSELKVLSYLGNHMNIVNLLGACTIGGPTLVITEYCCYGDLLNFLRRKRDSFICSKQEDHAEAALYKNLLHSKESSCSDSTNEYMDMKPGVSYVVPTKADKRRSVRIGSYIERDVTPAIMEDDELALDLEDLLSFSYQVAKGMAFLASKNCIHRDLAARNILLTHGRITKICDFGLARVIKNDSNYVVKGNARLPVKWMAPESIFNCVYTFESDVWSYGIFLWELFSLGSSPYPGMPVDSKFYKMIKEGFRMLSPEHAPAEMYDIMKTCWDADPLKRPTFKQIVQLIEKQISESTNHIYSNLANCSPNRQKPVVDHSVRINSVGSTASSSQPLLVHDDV
T1 sequence (P10721 whole entry, the tested form may be a part): as the sequence (P10721 whole entry D816V) above, with V816D counted along it

A word on the IC50: it is the concentration needed to halve the response being measured. Low values mean greater potency in that assay, high ones weaker potency in that assay. On to `COc1c(O)c(O)c2oc(-c3ccccc3)cc(=O)c2c1OC`, for which the IC50 in experiment [1] amounted to 7.8 µM; in experiment [2], 0.5 µM. Also, in experiment [3], the Activity amounted to 0%. The Kinase binding remaining, % of control in experiment [4] came out at 1%.
With `O=C1c2c(O)cc(O)cc2O[C@H](c2ccc(O)c(O)c2)[C@H]1O`, the Activity in experiment [3] was 15%. Further, in experiment [4], the Kinase binding remaining, % of control was determined as 12%.
In the case of `COc1ccc(-c2cc(=O)c3c(O)c(OC)c(O)cc3o2)cc1` [PECTOLINARIGENIN], the values for the IC50 in experiment [1] and in experiment [2] were 1.5 µM and 0.6 µM, respectively. Moreover, the Activity in experiment [3] turned out to be 3%. In addition, in experiment [4], the Kinase binding remaining, % of control is 0%.
As for `COc1ccc(/C=C2\Oc3cc(O)ccc3C2=O)cc1`, the IC50 in experiment [1] was found to be 15.6 µM; in experiment [2] it was 1.4 µM. The Ratio IC50 in experiment [5] was over 10. The Activity in experiment [3] came out at 15%. Also, the Kinase binding remaining, % of control in experiment [4] amounted to 0%.
